Results from ChEMBL document CHEMBL4765327, “Design and synthesis of thiourea-based derivatives as Mycobacterium tuberculosis growth and enoyl acyl carrier protein reductase (InhA) inhibitors” (Eur J Med Chem, 2020).

How the values were obtained:
[1] = test system: Mycobacterium tuberculosis; experiment: Antimycobacterial activity against Mycobacterium tuberculosis H37Rv assessed as inhibition of microbial growth incubated for 1 week by alamar blue based assay; assay type: functional; conditions: 168 h, time 1 weeks
Procedure, shortened: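 M. tuberculosis H37Rv by Microplate Alamar Blue Assay; MIC reported in μg/mL, with isoniazid, rifampicin and ethambutol run as standard drugs.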

[2] = Cytotoxicity against mouse RAW264.7 cells assessed as reduction in cell viability at 50 ug/ml incubated for 72 to 96 hrs by MTT assay; assay type: cell-based; conditions: at 50 µg/mL, time 72-96 hrs, read-out: INH
[3] = target: T1, Enoyl-[acyl-carrier-protein] reductase [NADH] (Mycobacterium tuberculosis, UniProt P9WGR1); experiment: Inhibition of recombinant Mycobacterium tuberculosis His6-tagged InHA expressed in Escherichia coli BL21 using trans-2-dodecenoyl-Coenzyme A as substrate
T1 sequence (P9WGR1 whole entry): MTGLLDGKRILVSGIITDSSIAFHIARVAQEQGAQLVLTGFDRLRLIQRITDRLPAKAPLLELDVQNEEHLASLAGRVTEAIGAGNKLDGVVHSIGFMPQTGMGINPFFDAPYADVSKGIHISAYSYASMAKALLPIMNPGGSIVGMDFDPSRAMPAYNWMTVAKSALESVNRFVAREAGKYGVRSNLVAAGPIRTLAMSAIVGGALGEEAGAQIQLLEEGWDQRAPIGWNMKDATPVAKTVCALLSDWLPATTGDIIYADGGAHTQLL
Procedure, shortened: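 M. tuberculosis InhA screened at 50 μM, and compounds above 70% inhibition also at 5 μM; triclosan positive control; triplicate assays; IC50 from 4-parameter curve fit using at least seven points.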

[4] = test system: Mycobacterium tuberculosis; experiment: Antimycobacterial activity against Mycobacterium tuberculosis H37Rv infected in mouse primary macrophage cells assessed as reduction in colony forming unit at 10 uM incubated for 48 hrs followed by macrophage lysis and measured after 3 weeks by alamar blue based serial dilution method; assay type: functional; conditions: time 23 day
Procedure, shortened: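 Macrophages infected with M. tuberculosis, then exposed to compounds at 10 μM final for two days; bacteria suspended in 7H9 broth, serially diluted, plates incubated at 37 °C and growth read after three weeks.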

[5] = test system: Mycobacterium tuberculosis; experiment: Antimycobacterial activity against Mycobacterium tuberculosis H37Rv assessed as reduction in colony forming unit at 1 to 10 ug/ml incubated for 7 days in nutrient starvation medium by alamar blue based serial dilution method; assay type: functional; conditions: dose 1-10 µg/ml; time 7 day
Procedure, shortened: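 Culture starved in PBS at 37 °C for six weeks, then exposed to compounds, isoniazid or rifampicin at 10 μg/ml for seven days; persisters counted by MPN assay.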

| SMILES | MIC [1] [µM] | cytotoxicity at 50 ug/ml [2] [%] | IC50 [3] [µM] | fold change (FC) [4] | fold change (FC) [5] |
| --- | --- | --- | --- | --- | --- |
| Cc1cccnc1NC(=S)Nc1ccccc1 | > 103 |  |  |  |  |
| Cc1cccnc1NC(=S)Nc1ccc(F)cc1 | 47.9 |  |  |  |  |
| Cc1cccnc1NC(=S)Nc1cc(C(F)(F)F)cc(C(F)(F)F)c1 | > 66 |  |  |  |  |
| Cc1cccnc1NC(=S)Nc1ccc2ccccc2c1 | > 85.3 |  |  |  |  |
| O=C(NCc1ccccc1Cl)Nc1ccccc1 | > 95.8 |  |  |  |  |
| S=C(NCc1ccccc1Cl)Nc1ccccc1 | > 90.2 |  |  |  |  |
| Cc1cccnc1NC(=S)Nc1ccccc1C(F)(F)F | > 80.4 |  |  |  |  |
| Cc1cccnc1NC(=S)Nc1ccc(Br)cc1 | 2.42 | 30.8 |  |  |  |
| S=C(NCc1ccccc1Br)Nc1ccccc1 | > 77.9 |  |  |  |  |
| O=C(NCc1ccccc1Br)Nc1ccccc1 | > 82 |  |  |  |  |
| O=[N+]([O-])c1ccc(NC(=S)NCc2ccccc2Br)cc1 | 4.26 | 24.9 | 15.6 |  |  |
| Cc1ccc(NC(=S)Nc2ncccc2C)cc1 | 97.3 |  |  |  |  |
| Cc1cccnc1NC(=S)Nc1ccc(Cl)cc1Cl | 2.5 | 34 |  | 1.4 | 2.3 |
| COc1ccc(NC(=S)Nc2ncccc2C)cc1 | 45.8 |  |  |  |  |
| Cc1cccnc1NC(=S)Nc1ccc(I)cc1 | 2.11 | 31.2 |  |  | 2 |
| O=[N+]([O-])c1ccc(NC(=S)NCc2ccccc2Cl)cc1 | 2.42 | 29.9 | 17.7 | 1.8 | 2.6 |
| CC[C@@H](CO)NCCN[C@@H](CC)CO [ETHAMBUTOL] | 7.6 |  |  |  |  |
| NNC(=O)c1ccncc1 [ISONIAZID] | 0.36 |  |  | 2.5 | 1.4 |
| CO[C@H]1/C=C/O[C@@]2(C)Oc3c(C)c(O)c4c(O)c(c(/C=N/N5CCN(C)CC5)c(O)c4c3C2=O)NC(=O)/C(C)=C\C=C\[C@H](C)[C@H](O)[C@@H](C)[C@@H](O)[C@@H](C)[C@H](OC(C)=O)[C@@H]1C [RIFAMPIN] | 0.12 |  |  |  | 1.6 |
